# Laboratory results as given in article PMC8092417 (Anti-cancer drugs, 2020).
# Legend:
# [1] = system: TU-BcX-4IC explants; assay: Western blot of treated PDX tumor explants; format: cell-based, human; conditions: 24 hours
# [2] = system: MDA-MB-231 cells; assay: Ki-67 immunofluorescence staining for proliferation; format: cell-based, human; conditions: MDA-MB-231, 1 μM, 72 hours
# [3] = system: MDA-MB-231 cells; assay: qRT-PCR of epithelial and mesenchymal genes; format: cell-based, human; conditions: MDA-MB-231, 1 μM, 72 hours
# Procedure, shortened: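 MDA-MB-231 cells in 5% charcoal-stripped DMEM were pre-exposed for 72 h to test compound (1 μM) or DMSO. RNA was then isolated and gene expression measured by quantitative real-time PCR.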
# [4] = molecular target: MST2 (Homo sapiens, UniProt Q13188); assay: Kinase inhibition assay; format: biochemical; conditions: 1 μM
# [5] = system: MDA-MB-231 cells; assay: Crystal violet staining, cells remaining / viability dose-response; format: cell-based, human
# Procedure, shortened: (§1)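 Cells were plated at 5,000/well in 5% charcoal-stripped DMEM for 48 h, then exposed to test compound or DMSO vehicle for 72 h at 37 °C, 5% CO2. They were fixed with glutaraldehyde for 20 min and stained for 20 min with 0.1% crystal violet in 90% methanol. After overnight drying, cells were lysed in 33% acetic acid and read at 620 nm. Signal was normalized to DMSO and plotted as dose-response.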
# [6] = system: BT-549 cells; assay: as above; format: cell-based, human
# Procedure, shortened: as §1
# [7] = molecular target: T1, NEK2 (Homo sapiens, UniProt P51955); assay: Kinase inhibition assay; format: biochemical; conditions: 1 μM
# T1 sequence (P51955 1-445): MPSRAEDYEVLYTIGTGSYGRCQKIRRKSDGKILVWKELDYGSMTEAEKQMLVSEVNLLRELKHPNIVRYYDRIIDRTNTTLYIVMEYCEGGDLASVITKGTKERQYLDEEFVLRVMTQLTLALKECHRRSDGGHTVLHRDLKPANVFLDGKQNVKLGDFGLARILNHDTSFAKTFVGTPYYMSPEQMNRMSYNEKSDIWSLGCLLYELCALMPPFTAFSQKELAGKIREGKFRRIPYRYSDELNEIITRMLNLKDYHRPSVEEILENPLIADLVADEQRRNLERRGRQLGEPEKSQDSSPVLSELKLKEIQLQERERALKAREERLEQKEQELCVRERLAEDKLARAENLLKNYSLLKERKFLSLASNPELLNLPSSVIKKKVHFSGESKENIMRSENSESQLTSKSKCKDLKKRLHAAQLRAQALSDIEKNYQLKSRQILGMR
# [8] = molecular target: MINK (Homo sapiens, UniProt Q8N4C8); assay: Kinase inhibition assay; format: biochemical; conditions: 1 μM
# [9] = system: MDA-MB-231 M2 spheres; assay: Mammosphere formation and area quantification; format: cell-based, human; conditions: MDA-MB-231, 7 days treatment
# Procedure, shortened: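 MDA-MB-231 cells were seeded at 1,000/well in low-attachment wells in serum-free F12/DMEM plus B-27 and allowed 24 h to form spheres. Spheres were then treated with test compound or DMSO for one week, re-dosed every three days. Imaging was at 40X or 100X. Sphere length and width were measured, area was calculated, and values were compared with DMSO controls.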
# [10] = system: TU-BcX-4IC cells; assay: Transwell migration assay; format: cell-based, human; conditions: pretreated 1 μM 72 hours, 24 hours migration
# Procedure, shortened: (§2)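 Cells were pretreated 72 h with test compound (1 μM) or DMSO, and viable cells were then seeded into transwell chambers for 24 h. Non-migrated cells were removed. Migrated cells were fixed, crystal violet-stained, imaged by brightfield and counted. Counts were normalized to DMSO per cell line; triplicate experiments.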
# [11] = molecular target: HIPK4 (Homo sapiens, UniProt Q8NE63); assay: Kinase inhibition assay; format: biochemical; conditions: 1 μM
# [12] = system: TU-BcX-4IC M2 spheres; assay: Mammosphere formation and area quantification; format: cell-based, human; conditions: 7 days treatment
# Procedure, shortened: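 Cells were plated at 1,000/well in low-attachment plates in serum-free F12/DMEM with B-27 and left 24 h to form spheres. Spheres were then exposed to test compound or DMSO for one week, re-dosed every three days. Spheres were imaged at 40X or 100X, and length and width were measured to calculate area, which was compared with DMSO controls.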
# [13] = molecular target: LOK (Homo sapiens, UniProt O94804); assay: Kinase inhibition assay; format: biochemical; conditions: 1 μM
# [14] = system: BT549 cells; assay: Transwell migration assay; format: cell-based, human; conditions: BT549, pretreated 1 μM 72 hours, 24 hours migration
# Procedure, shortened: as §2
# [15] = system: TU-BcX-49S cells; assay: qRT-PCR of epithelial and mesenchymal genes; format: cell-based, human
# [16] = system: TU-BcX-4IC cells; assay: qRT-PCR of epithelial and mesenchymal genes; format: cell-based, human; conditions: 1 μM, 72 hours
# Procedure, shortened: (§3)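 Cells were treated 72 h with test compound (1 μM) or DMSO. Total RNA was column-isolated and checked for quantity and quality by absorbance (260, 280 nm). Then 2 μg total RNA was reverse-transcribed and gene expression measured by qRT-PCR.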
# [17] = system: TU-BcX-4IC cells; assay: Crystal violet staining, cells remaining / viability dose-response; format: cell-based, human; conditions: 1 μM, 72 hours
# [18] = system: BT-549 cells; assay: qRT-PCR of epithelial and mesenchymal genes; format: cell-based, human; conditions: BT-549, 1 μM, 72 hours
# Procedure, shortened: as §3
# Sequence of HIPK4 (Q8NE63 whole entry): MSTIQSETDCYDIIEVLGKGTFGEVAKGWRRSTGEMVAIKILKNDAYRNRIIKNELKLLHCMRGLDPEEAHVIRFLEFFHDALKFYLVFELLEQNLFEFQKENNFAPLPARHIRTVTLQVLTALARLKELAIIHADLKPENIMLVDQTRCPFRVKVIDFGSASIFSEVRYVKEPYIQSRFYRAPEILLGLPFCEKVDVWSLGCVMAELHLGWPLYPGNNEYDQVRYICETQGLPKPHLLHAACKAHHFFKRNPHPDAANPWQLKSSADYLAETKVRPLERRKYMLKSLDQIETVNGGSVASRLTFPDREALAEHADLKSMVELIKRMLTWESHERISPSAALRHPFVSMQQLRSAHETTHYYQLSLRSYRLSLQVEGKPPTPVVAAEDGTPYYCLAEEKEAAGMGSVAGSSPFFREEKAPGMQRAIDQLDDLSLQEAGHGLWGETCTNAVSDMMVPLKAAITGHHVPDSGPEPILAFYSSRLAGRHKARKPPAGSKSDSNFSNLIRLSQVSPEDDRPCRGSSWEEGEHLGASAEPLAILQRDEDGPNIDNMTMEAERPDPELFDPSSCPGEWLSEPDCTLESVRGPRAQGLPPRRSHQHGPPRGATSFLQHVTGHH
# Sequence of MST2 (Q13188 whole entry): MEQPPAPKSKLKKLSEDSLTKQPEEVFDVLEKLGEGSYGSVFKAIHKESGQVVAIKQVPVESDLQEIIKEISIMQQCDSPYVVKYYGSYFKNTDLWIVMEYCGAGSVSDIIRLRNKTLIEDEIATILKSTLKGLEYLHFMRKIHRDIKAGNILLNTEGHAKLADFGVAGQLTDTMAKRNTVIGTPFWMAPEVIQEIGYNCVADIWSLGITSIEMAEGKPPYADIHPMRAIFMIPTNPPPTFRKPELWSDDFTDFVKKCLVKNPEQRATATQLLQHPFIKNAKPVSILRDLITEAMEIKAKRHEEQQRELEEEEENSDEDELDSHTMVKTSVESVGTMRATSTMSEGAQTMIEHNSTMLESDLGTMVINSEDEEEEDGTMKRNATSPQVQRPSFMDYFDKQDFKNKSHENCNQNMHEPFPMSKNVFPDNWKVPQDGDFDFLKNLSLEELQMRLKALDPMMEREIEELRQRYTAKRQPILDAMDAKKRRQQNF
# Sequence of MINK (Q8N4C8 whole entry): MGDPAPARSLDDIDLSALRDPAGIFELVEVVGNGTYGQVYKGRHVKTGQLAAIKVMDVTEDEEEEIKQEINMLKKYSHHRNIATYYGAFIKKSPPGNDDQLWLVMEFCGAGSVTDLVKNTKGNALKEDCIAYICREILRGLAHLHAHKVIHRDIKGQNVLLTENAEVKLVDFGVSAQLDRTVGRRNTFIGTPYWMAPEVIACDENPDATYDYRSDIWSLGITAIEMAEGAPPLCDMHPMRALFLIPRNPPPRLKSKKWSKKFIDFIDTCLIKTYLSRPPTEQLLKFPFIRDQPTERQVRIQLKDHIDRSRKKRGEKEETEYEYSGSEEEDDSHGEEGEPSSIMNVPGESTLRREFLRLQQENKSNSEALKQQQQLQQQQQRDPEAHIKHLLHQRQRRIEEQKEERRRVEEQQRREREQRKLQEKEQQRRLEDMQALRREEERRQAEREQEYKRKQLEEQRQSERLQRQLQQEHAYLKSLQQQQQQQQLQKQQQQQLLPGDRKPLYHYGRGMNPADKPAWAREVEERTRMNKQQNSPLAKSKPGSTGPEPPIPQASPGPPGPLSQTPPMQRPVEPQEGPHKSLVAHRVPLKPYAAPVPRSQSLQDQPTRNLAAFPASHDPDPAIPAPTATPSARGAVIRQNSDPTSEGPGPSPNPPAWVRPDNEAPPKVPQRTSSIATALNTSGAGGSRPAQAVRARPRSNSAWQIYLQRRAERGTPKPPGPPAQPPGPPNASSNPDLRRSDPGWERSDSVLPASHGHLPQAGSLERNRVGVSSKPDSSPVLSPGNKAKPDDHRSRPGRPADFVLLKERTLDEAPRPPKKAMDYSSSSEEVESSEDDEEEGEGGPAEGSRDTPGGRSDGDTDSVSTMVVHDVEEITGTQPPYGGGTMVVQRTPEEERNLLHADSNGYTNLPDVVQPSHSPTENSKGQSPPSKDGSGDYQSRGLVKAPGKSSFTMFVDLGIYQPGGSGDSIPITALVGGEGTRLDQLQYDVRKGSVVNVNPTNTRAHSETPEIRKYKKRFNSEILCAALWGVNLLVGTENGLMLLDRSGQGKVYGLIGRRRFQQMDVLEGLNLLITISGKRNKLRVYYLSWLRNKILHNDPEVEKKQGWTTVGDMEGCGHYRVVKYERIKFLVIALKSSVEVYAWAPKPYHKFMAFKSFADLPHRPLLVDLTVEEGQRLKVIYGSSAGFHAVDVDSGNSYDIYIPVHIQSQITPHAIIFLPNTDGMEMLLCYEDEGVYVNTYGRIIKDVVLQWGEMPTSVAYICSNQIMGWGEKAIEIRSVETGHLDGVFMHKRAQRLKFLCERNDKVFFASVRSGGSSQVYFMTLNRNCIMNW
# Sequence of LOK (O94804 whole entry): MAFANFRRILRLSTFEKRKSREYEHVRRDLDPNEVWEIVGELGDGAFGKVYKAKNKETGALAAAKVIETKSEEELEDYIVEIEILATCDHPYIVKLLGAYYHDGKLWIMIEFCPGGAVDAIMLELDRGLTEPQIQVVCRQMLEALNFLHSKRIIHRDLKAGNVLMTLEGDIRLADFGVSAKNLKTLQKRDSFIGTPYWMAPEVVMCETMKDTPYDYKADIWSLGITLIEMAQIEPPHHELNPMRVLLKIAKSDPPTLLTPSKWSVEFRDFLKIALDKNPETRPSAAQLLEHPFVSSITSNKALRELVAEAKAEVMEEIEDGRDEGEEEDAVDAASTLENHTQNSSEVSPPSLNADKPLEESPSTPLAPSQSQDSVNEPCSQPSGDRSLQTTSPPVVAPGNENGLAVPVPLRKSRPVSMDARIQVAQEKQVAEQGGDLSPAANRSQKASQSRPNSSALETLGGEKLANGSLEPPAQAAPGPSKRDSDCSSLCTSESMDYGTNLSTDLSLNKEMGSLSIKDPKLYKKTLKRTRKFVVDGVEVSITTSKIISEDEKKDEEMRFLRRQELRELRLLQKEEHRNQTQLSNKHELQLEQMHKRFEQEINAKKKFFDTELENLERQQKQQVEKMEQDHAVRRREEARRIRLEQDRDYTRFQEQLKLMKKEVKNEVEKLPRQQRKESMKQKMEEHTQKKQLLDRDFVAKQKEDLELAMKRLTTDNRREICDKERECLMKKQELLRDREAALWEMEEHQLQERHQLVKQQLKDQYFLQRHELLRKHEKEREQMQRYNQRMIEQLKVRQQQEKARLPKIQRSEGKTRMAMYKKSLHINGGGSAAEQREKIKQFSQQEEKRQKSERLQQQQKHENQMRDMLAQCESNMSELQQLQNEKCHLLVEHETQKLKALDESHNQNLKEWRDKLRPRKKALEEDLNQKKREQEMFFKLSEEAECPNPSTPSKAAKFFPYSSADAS
structure (smiles),measurement,setting,value
CC[C@@H]1C(=O)N(C)c2cnc(Nc3ccc(C(=O)N[C@H]4CC[C@H](N5CCN(CC6CC6)CC5)CC4)cc3OC)nc2N1C(C)C [BI6727],MMP9 protein expression,[1],suppressed the mesenchymal markers ZEB1 and MMP9 expression
same,ZEB1 protein expression,[1],suppressed the mesenchymal markers ZEB1 and MMP9 expression
CC[C@@H]1C(=O)N(C)c2cnc(Nc3ccc(C(=O)NC4CCN(C)CC4)cc3OC)nc2N1C1CCCC1 [BI2536],Ki-67 positive cells (cell proliferation),[2],significantly reduced the number of Ki-67 positive cells
COc1cc2ncn(-c3cc(OCc4sccc4Cl)c(C(N)=O)s3)c2cc1OC [GSK448459A],MMP9 protein expression,[1],did not suppress MMP9 and ZEB1 protein expressions
same,ZEB1 protein expression,[1],did not suppress MMP9 and ZEB1 protein expressions
same,MMP9 mRNA expression,[3],significantly downregulated MMP9 expression
same,SNAI1 mRNA expression,[3],significantly decreased SNAI1 expression
same,ZEB1 mRNA expression,[3],significantly increased ZEB1 expression
same,cFOS mRNA expression,[3],"suppressive effects in all three TNBC cell lines, although not significantly"
same,Binding activity against MST2,[4],significant binding activity
same,IC50,"[5]; Homo sapiens, MDA-MB-231, 72 h, read-out: IC-50, number of cells remaining",50 µM
same,Number of cells remaining compared to DMSO controls,"[5]; MDA-MB-231, 1 μM, 72 hours",increased number of cells remaining
same,Number of cells remaining compared to DMSO controls,"[6]; BT-549, 1 μM, 72 hours",increased number of cells remaining
same,IC50,"[6]; Homo sapiens, BT-549, 72 h, read-out: IC-50, number of cells remaining",7.5 µM
same,Binding activity against NEK2,[7],significant binding activity
same,Binding activity to NEK2,[7],97.1%
same,Binding activity against MINK,[8],significant binding activity
same,Sphere area,[9],significantly increased sphere area
same,Transwell cell migration,[10],most suppressive effects on cell migration
same,Binding activity against HIPK4,[11],significant binding activity
same,Mammosphere formation (sphere area),[12],significantly suppressed mammosphere formation
same,Binding activity to LOK,[13],99.1%
same,Transwell cell migration,[14],most suppressive effects on cell migration
same,cFOS mRNA expression,[15],Neither GSK346294A nor GSK448459A suppressed cFOS mRNA expression
same,MMP9 mRNA expression,[16],Neither GSK346294A nor GSK448459A affected MMP9 expression
same,ZEB1 mRNA expression,[16],suppressed ZEB1 expression in TU-BcX-4IC cells albeit not significantly
same,cFOS mRNA expression,[16],"suppressive effects in all three TNBC cell lines, although not significantly"
same,Number of cells remaining compared to DMSO controls,[17],increased number of cells remaining
same,Ki-67 positive cells (cell proliferation),[2],decreased Ki-67 positive cells
same,CDH1 mRNA expression,[18],significantly reduced CDH1 mRNA expression
same,MMP9 mRNA expression,[18],Neither GSK346294A nor GSK448459A affected MMP9 expression
same,SNAI1 mRNA expression,[18],increased SNAI1 expression in BT-549 cells significantly
same,cFOS mRNA expression,[18],"suppressive effects in all three TNBC cell lines, although not significantly"
